# Experimental data from different studies.
# Sample: plasma
Structure (SMILES),species,route,dose,setting,half-life
CNC(=O)n1ccc2cc(Oc3ccnc(NC(=O)c4ccc(C5CCN(CCO)CC5)cc4)c3)c(OCCOC)cc21,human,oral,35 mg,"single dose, fed, healthy volunteers",28.3 h
CC[C@H](C)CCCCC(=O)N[C@@H](CCN)C(=O)N[C@H](C(=O)N[C@@H](CCN)C(=O)N[C@H]1CCNC(=O)[C@H]([C@@H](C)O)NC(=O)[C@H](CCN)NC(=O)[C@H](CCN)NC(=O)[C@H](CC(C)C)NC(=O)[C@@H](Cc2ccccc2)NC(=O)[C@H](CCN)NC1=O)[C@@H](C)O,human,intravenous,0.75 mg/kg,"single dose, infusion",5.44 h
Cc1ccc(C(=O)Nc2ccc(CN3CCN(C)CC3)c(C(F)(F)F)c2)cc1C#Cc1cnc2[nH]ncc2c1,human,oral,40 mg,"single dose, healthy volunteers",26.1 h
CC(C)n1c(Nc2cccnc2)nc2cnc(Nc3ccc(N4CCN(C)CC4)cc3)nc21,male human,oral,150 mg,single dose,36 h
Cn1cc(Nc2nc(N)nc(-c3cccc(-n4ccc5cc(C6CC6)cc(F)c5c4=O)c3CO)n2)cn1,human,oral,300 mg,"single dose, fasted, suspension",9 h
NC(=S)NN=Cc1ncccc1N,human,oral,150 mg,,1.5 h
NS(=O)(=O)OC[C@@H]1C[C@@H](n2ccc3c(N[C@H]4CCc5ccccc54)ncnc32)C[C@@H]1O,human,intravenous,20 mg/m²,patients,5.1 h
Cc1ccc(NC(=O)c2ccc(CN3CCN(C)CC3)cc2)cc1Nc1nccc(-c2cncc(-c3oncc3C)c2)n1,human,oral,200 mg/day,"multiple doses, steady state, healthy volunteers",23.3 h
COc1ccc([C@@H](O)c2cc(-c3ncnc4cc(N5CCOCC5)ccc34)c(F)cc2Cl)nn1,human,oral,200 mg,"single dose, patients",3.94 h
